Source: ChEMBL document CHEMBL1142065, “In vitro and in vivo activities of a new cephalosporin, FR264205, against Pseudomonas aeruginosa” (2007)
Converted amounts (≈) assume the structure as drawn. The source made the active and inactive calls. The rule behind the calls is not given here.

Tests used:
Pseudomonas aeruginosa [1] = assay: Antibacterial activity against Pseudomonas aeruginosa PAO1456 expressing constitutive AmpC; assay type: functional
Outline: (§1)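 Agar dilution MIC per NCCLS (CLSI) M7-A7 on Mueller-Hinton agar with twofold serial drug dilutions. Inoculum 10^4 CFU per spot, aerobic incubation 18 to 20 h at 35°C. MIC is the lowest concentration preventing visible growth.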

Escherichia coli [2] = assay: Antibacterial activity against Escherichia coli C600 expressing ESBL TEM3; assay type: functional
Outline: (§2)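 MIC by agar dilution (CLSI M7-A7) on Mueller-Hinton agar with twofold serial drug dilutions; 10^4 CFU spotted per spot; aerobic incubation 18 to 20 h at 35°C; MIC read as lowest concentration preventing visible growth.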

Pseudomonas aeruginosa [3] = assay: Efficacy against Pseudomonas aeruginosa 93 pulmonary infection in mouse assessed as reduction in bacterial counts at 2 mg/kg, sc; assay type: functional, organism-based; set-up: dose 2 mg/kg
Outline: (§3)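 Male ICR mice (4 weeks), made neutropenic with cyclophosphamide 200 mg/kg ip 4 days before infection. Under pentobarbital anesthesia (50 mg/kg iv) they were challenged intranasally with 3.30 log10 CFU of strain 93, grown on tryptic soy agar 35°C 20 h and suspended in saline. Dosed sc twice daily for 3 days from 3 h post-infection. Lung viable counts taken the day after last dose; 6 mice/dose.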

Pseudomonas aeruginosa [4] = assay: Antibacterial activity against Pseudomonas aeruginosa KG2212 producing MexAB-OprM efflux pump; assay type: functional; outline: as §1
Pseudomonas aeruginosa [5] = assay: Reduction in susceptibility against Pseudomonas aeruginosa PAO1 after single passage; assay type: functional, organism-based
Outline: (§4)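 PAO1 passaged daily for five consecutive days in fresh Mueller-Hinton broth with twofold drug dilution series. Each next inoculum came from the tube at one-fourth the MIC. MIC change was followed across passages.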

Escherichia coli [6] = assay: Antibacterial activity against Escherichia coli C600 expressing ESBL TEM5; assay type: functional; outline: as §2
Escherichia coli [7] = assay: Antibacterial activity against Escherichia coli C600 expressing TEM2; assay type: functional; outline: as §2
Pseudomonas aeruginosa [8] = assay: Antibacterial activity against Pseudomonas aeruginosa KG3056 producing MexCD-OprJ efflux pump; assay type: functional; outline: as §1
Escherichia coli [9] = assay: Antibacterial activity against Escherichia coli C600 expressing TEM1; assay type: functional; outline: as §2
Escherichia coli [10] = assay: Antibacterial activity against Escherichia coli C600 expressing ESBL CTX-M3; assay type: functional; outline: as §2
Escherichia coli [11] = assay: Antibacterial activity against Escherichia coli C600 expressing ESBL OXA2; assay type: functional; outline: as §2
Escherichia coli [12] = assay: Antibacterial activity against Escherichia coli C600 expressing ESBL TEM8; assay type: functional; outline: as §2
Escherichia coli [13] = assay: Antibacterial activity against Escherichia coli C600 expressing ESBL SHV2; assay type: functional; outline: as §2
Pseudomonas aeruginosa [14] = assay: Antibacterial activity against ciprofloxacin-resistant Pseudomonas aeruginosa; assay type: functional; outline: as §1
Pseudomonas aeruginosa [15] = assay: Antibacterial activity against Pseudomonas aeruginosa; assay type: functional; outline: as §1
Escherichia coli [16] = assay: Antibacterial activity against Escherichia coli C600 expressing ESBL TEM7; assay type: functional; outline: as §2
Escherichia coli [17] = assay: Antibacterial activity against Escherichia coli C600 expressing ESBL SHV4; assay type: functional; outline: as §2
Escherichia coli [18] = assay: Antibacterial activity against Escherichia coli C600 expressing ESBL SHV3; assay type: functional; outline: as §2
Escherichia coli [19] = assay: Antibacterial activity against Escherichia coli C600 expressing ESBL TEM4; assay type: functional; outline: as §2
Pseudomonas aeruginosa [20] = assay: Antibacterial activity against Pseudomonas aeruginosa FP1380 expressing constitutive AmpC; assay type: functional; outline: as §2
Pseudomonas aeruginosa [21] = assay: Antibacterial activity against Pseudomonas aeruginosa 22029 expressing metallo beta lactamase; assay type: functional; outline: as §1
Escherichia coli [22] = assay: Antibacterial activity against Escherichia coli C600 expressing ESBL TEM6; assay type: functional; outline: as §2
Escherichia coli [23] = assay: Antibacterial activity against Escherichia coli C600 expressing ESBL TEM9; assay type: functional; outline: as §2
Escherichia coli [24] = assay: Antibacterial activity against Escherichia coli C600; assay type: functional; outline: as §2
Escherichia coli [25] = assay: Antibacterial activity against Escherichia coli C600 expressing SHV1; assay type: functional; outline: as §2
Pseudomonas aeruginosa [26] = assay: Antibacterial activity against Pseudomonas aeruginosa PAO1; assay type: functional; outline: as §1
Pseudomonas aeruginosa [27] = assay: Efficacy against Pseudomonas aeruginosa 93 pulmonary infection in mouse assessed as reduction in bacterial counts at 10 mg/kg, sc; assay type: functional, organism-based; set-up: dose 10 mg/kg; outline: as §3
Pseudomonas aeruginosa [28] = assay: Antibacterial activity against ceftazidime-resistant Pseudomonas aeruginosa; assay type: functional; outline: as §1
Pseudomonas aeruginosa [29] = assay: Antibacterial activity against imipenem-resistant Pseudomonas aeruginosa; assay type: functional; outline: as §1
Pseudomonas aeruginosa [30] = assay: Antibacterial activity against Pseudomonas aeruginosa KG4001 producing MexEF-OprN efflux pump; assay type: functional; outline: as §1
Pseudomonas aeruginosa [31] = assay: Antibacterial activity against Pseudomonas aeruginosa KG4545 producing MexXY efflux pump; assay type: functional; outline: as §1
Escherichia coli [32] = assay: Antibacterial activity against Escherichia coli C600 expressing OXA1; assay type: functional; outline: as §2
Pseudomonas aeruginosa [33] = assay: Antibacterial activity against Pseudomonas aeruginosa PAO4222; assay type: functional; outline: as §1
Pseudomonas aeruginosa [34] = assay: Antibacterial activity against Pseudomonas aeruginosa PAO4069 expressing inducible AmpC; assay type: functional; outline: as §1
Escherichia coli [35] = assay: Antibacterial activity against Escherichia coli C600 expressing ESBL CTX-M18; assay type: functional; outline: as §2
Pseudomonas aeruginosa [36] = assay: Antibacterial activity against Pseudomonas aeruginosa 93; assay type: functional; outline: as §2
Pseudomonas aeruginosa [37] = assay: Antibacterial activity against Pseudomonas aeruginosa PAO1 after 5 serial passages; assay type: functional; outline: as §4
Pseudomonas aeruginosa [38] = assay: Efficacy against Pseudomonas aeruginosa 93 assessed as reduction in bacterial counts in mouse urinary tract infection model at 0.5 mg/kg; assay type: functional, organism-based; set-up: dose 0.5 mg/kg; settings: Urine
Outline: (§5)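 Female ICR mice (4 weeks) were denied water 1 day. Under pentobarbital anesthesia they received 4.32 log10 CFU of strain 93 via the […], which was then clamped 5 h. Dosed sc at 5 h post-challenge plus twice daily for 2 days. Bilateral kidney viable counts taken the day after last treatment; 6 mice/dose.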

Pseudomonas aeruginosa [39] = assay: Efficacy against Pseudomonas aeruginosa 93 assessed as reduction in bacterial counts in mouse burn wound infection model at 50 mg/kg, relative to control; assay type: functional, organism-based; set-up: dose 50 mg/kg
Outline: (§6)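 Male ICR mice (4 weeks), anesthetized with pentobarbital, received an ethanol flame burn on the shaved back (0.1 ml flaming ethanol applied twice). The wound was inoculated with 4.60 log10 CFU of strain 93. Dosed iv twice daily for 3 days from 3 h post-infection. Lesion viable counts (CFU/g) taken the day after last dose versus untreated controls; 6 mice/dose.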

Pseudomonas aeruginosa [40] = assay: Efficacy against Pseudomonas aeruginosa 93 assessed as reduction in bacterial counts in mouse urinary tract infection model at 2 mg/kg; assay type: functional, organism-based; set-up: dose 2 mg/kg; settings: Urine; outline: as §5
Pseudomonas aeruginosa [41] = assay: Efficacy against Pseudomonas aeruginosa 93 assessed as reduction in bacterial counts in mouse burn wound infection model at 10 mg/kg; assay type: functional, organism-based; set-up: dose 10 mg/kg; outline: as §6

SMILES: CC(C)(O/N=C(\C(=O)N[C@@H]1C(=O)N2C(C(=O)[O-])=C(C[n+]3ccccc3)CS[C@H]12)c1csc(N)n1)C(=O)O [CEFTAZIDIME]
- MIC (Pseudomonas aeruginosa [1]): 32 µg/mL (≈ 58.5 µM)
- MIC (Escherichia coli [2]): 32 µg/mL (≈ 58.5 µM)
- Activity (Pseudomonas aeruginosa [3]): Active
- MIC (Pseudomonas aeruginosa [4]): 2 µg/mL (≈ 3.66 µM)
- Activity (Pseudomonas aeruginosa [5]): Active
- MIC (Escherichia coli [6]): 32 µg/mL (≈ 58.5 µM)
- MIC (Escherichia coli [7]): 1 µg/mL (≈ 1.83 µM)
- MIC (Pseudomonas aeruginosa [8]): 0.5 µg/mL (≈ 0.915 µM)
- MIC (Escherichia coli [9]): 0.25 µg/mL (≈ 0.457 µM)
- MIC (Escherichia coli [10]): 4 µg/mL (≈ 7.32 µM)
- MIC (Escherichia coli [11]): 4 µg/mL (≈ 7.32 µM)
- MIC (Escherichia coli [12]): 128 µg/mL (≈ 234 µM)
- MIC (Escherichia coli [13]): 128 µg/mL (≈ 234 µM)
- MIC50 (Pseudomonas aeruginosa [14]): 8 µg/mL (≈ 14.6 µM)
- MIC90 (Pseudomonas aeruginosa [14]): 64 µg/mL (≈ 117 µM)
- MIC50 (Pseudomonas aeruginosa [15]): 2 µg/mL (≈ 3.66 µM)
- MIC90 (Pseudomonas aeruginosa [15]): 16 µg/mL (≈ 29.3 µM)
- MIC (Escherichia coli [16]): 64 µg/mL (≈ 117 µM)
- MIC (Escherichia coli [17]): 128 µg/mL (≈ 234 µM)
- MIC (Escherichia coli [18]): > 128 µg/mL
- MIC (Escherichia coli [19]): 32 µg/mL (≈ 58.5 µM)
- MIC (Pseudomonas aeruginosa [20]): > 128 µg/mL
- MIC (Pseudomonas aeruginosa [21]): > 128 µg/mL
- MIC (Escherichia coli [22]): 64 µg/mL (≈ 117 µM)
- MIC (Escherichia coli [23]): 32 µg/mL (≈ 58.5 µM)
- MIC (Escherichia coli [24]): 0.25 µg/mL (≈ 0.457 µM)
- MIC (Escherichia coli [25]): 1 µg/mL (≈ 1.83 µM)
- MIC (Pseudomonas aeruginosa [26]): 2 µg/mL (≈ 3.66 µM)
- Activity (Pseudomonas aeruginosa [27]): Active
- MIC50 (Pseudomonas aeruginosa [28]): 64 µg/mL (≈ 117 µM)
- MIC90 (Pseudomonas aeruginosa [28]): 128 µg/mL (≈ 234 µM)
- MIC50 (Pseudomonas aeruginosa [29]): 4 µg/mL (≈ 7.32 µM)
- MIC90 (Pseudomonas aeruginosa [29]): 16 µg/mL (≈ 29.3 µM)
- MIC (Pseudomonas aeruginosa [30]): 2 µg/mL (≈ 3.66 µM)
- MIC (Pseudomonas aeruginosa [31]): 2 µg/mL (≈ 3.66 µM)
- MIC (Escherichia coli [32]): 0.5 µg/mL (≈ 0.915 µM)
- MIC (Pseudomonas aeruginosa [33]): 2 µg/mL (≈ 3.66 µM)
- MIC (Pseudomonas aeruginosa [34]): 2 µg/mL (≈ 3.66 µM)
- MIC (Escherichia coli [35]): 4 µg/mL (≈ 7.32 µM)
- MIC (Pseudomonas aeruginosa [36]): 1 µg/mL (≈ 1.83 µM)

SMILES: Cn1c(N)c(NC(=O)NCCN)c[n+]1CC1=C(C(=O)O)N2C(=O)[C@@H](NC(=O)/C(=N\OC(C)(C)C(=O)[O-])c3nsc(N)n3)[C@H]2SC1 [CEFTOLOZANE]
- MIC (Pseudomonas aeruginosa [1]): 1 µg/mL (≈ 1.5 µM)
- MIC (Escherichia coli [2]): 1 µg/mL (≈ 1.5 µM)
- Activity (Pseudomonas aeruginosa [3]): Active
- MIC (Pseudomonas aeruginosa [4]): 0.5 µg/mL (≈ 0.75 µM)
- MIC (Escherichia coli [6]): 32 µg/mL (≈ 48 µM)
- MIC (Escherichia coli [7]): 0.5 µg/mL (≈ 0.75 µM)
- MIC (Pseudomonas aeruginosa [8]): 0.25 µg/mL (≈ 0.375 µM)
- MIC (Escherichia coli [9]): 0.25 µg/mL (≈ 0.375 µM)
- MIC (Pseudomonas aeruginosa [37]): 2 µg/mL (≈ 3 µM)
- MIC (Escherichia coli [10]): 16 µg/mL (≈ 24 µM)
- MIC (Escherichia coli [11]): 4 µg/mL (≈ 6 µM)
- MIC (Escherichia coli [12]): 16 µg/mL (≈ 24 µM)
- Activity (Pseudomonas aeruginosa [38]): Active
- MIC (Escherichia coli [13]): 32 µg/mL (≈ 48 µM)
- MIC50 (Pseudomonas aeruginosa [14]): 1 µg/mL (≈ 1.5 µM)
- MIC90 (Pseudomonas aeruginosa [14]): 2 µg/mL (≈ 3 µM)
- MIC50 (Pseudomonas aeruginosa [15]): 0.5 µg/mL (≈ 0.75 µM)
- MIC90 (Pseudomonas aeruginosa [15]): 1 µg/mL (≈ 1.5 µM)
- MIC (Escherichia coli [16]): 32 µg/mL (≈ 48 µM)
- MIC (Escherichia coli [17]): 16 µg/mL (≈ 24 µM)
- MIC (Escherichia coli [18]): 32 µg/mL (≈ 48 µM)
- Activity (Pseudomonas aeruginosa [39]): Active
- MIC (Escherichia coli [19]): 2 µg/mL (≈ 3 µM)
- MIC (Pseudomonas aeruginosa [20]): 4 µg/mL (≈ 6 µM)
- MIC (Pseudomonas aeruginosa [21]): > 128 µg/mL
- MIC (Escherichia coli [22]): 32 µg/mL (≈ 48 µM)
- MIC (Escherichia coli [23]): 32 µg/mL (≈ 48 µM)
- MIC (Escherichia coli [24]): 0.25 µg/mL (≈ 0.375 µM)
- MIC (Escherichia coli [25]): 0.5 µg/mL (≈ 0.75 µM)
- MIC (Pseudomonas aeruginosa [26]): 0.5 µg/mL (≈ 0.75 µM)
- Activity (Pseudomonas aeruginosa [27]): Active
- MIC50 (Pseudomonas aeruginosa [28]): 2 µg/mL (≈ 3 µM)
- MIC90 (Pseudomonas aeruginosa [28]): 4 µg/mL (≈ 6 µM)
- MIC (Pseudomonas aeruginosa [29]): 0.5 µg/mL (≈ 0.75 µM)
- MIC50 (Pseudomonas aeruginosa [29]): 0.5 µg/mL (≈ 0.75 µM)
- MIC90 (Pseudomonas aeruginosa [29]): 1 µg/mL (≈ 1.5 µM)
- MIC (Pseudomonas aeruginosa [30]): 0.5 µg/mL (≈ 0.75 µM)
- MIC (Pseudomonas aeruginosa [31]): 0.5 µg/mL (≈ 0.75 µM)
- MIC (Escherichia coli [32]): 0.5 µg/mL (≈ 0.75 µM)
- MIC (Pseudomonas aeruginosa [33]): 0.5 µg/mL (≈ 0.75 µM)
- MIC (Pseudomonas aeruginosa [34]): 0.5 µg/mL (≈ 0.75 µM)
- MIC (Escherichia coli [35]): 16 µg/mL (≈ 24 µM)
- MIC (Pseudomonas aeruginosa [36]): 0.25 µg/mL (≈ 0.375 µM)
- Activity (Pseudomonas aeruginosa [40]): Active
- Activity (Pseudomonas aeruginosa [41]): Active
